ChEMBL document CHEMBL4368905, “5,6,7,8-Tetrahydro-1,6-naphthyridine Derivatives as Potent HIV-1-Integrase-Allosteric-Site Inhibitors” (J Med Chem, 2019)

Legend:
[1] = Cytotoxicity against human MT2 cells assessed as reduction in cell viability after 4 days by XTT assay; type: cell-based
Outline: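 Cytotoxicity in MT-2 cells, test compound up to a maximal concentration of 40 μM.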

[2] = system: Human immunodeficiency virus 1; experiment: Antiviral activity against wild type HIV-1 NL4-3 infected in human MT2 cells after 5 days by dual luciferase reporter gene assay; type: functional, organism-based; settings: Human immunodeficiency virus 1, NL4-3, MT2, 120 h
Outline: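 HIV-1 NL4-3 replication (viral outgrowth) in MT-2 cells. EC50 from multiple replicates.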

[3] = Displacement of [3H]-2-tert-butoxy-2-(2-methyl-4-p-tolylquinolin-3-yl)acetic acid from LEDGF/p75 binding site of HIV1 integrase preincubated with radioligand for 1 hr followed by compound addition and measured after 1 hr by microbeta counting assay; design: species or system Human immunodeficiency virus 1
Outline: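 Displacement of tritiated ligand from the LEDGF/p75 binding site on integrase. IC50 from a single replicate.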

[4] = Clearance in rat at 1 mg/kg, iv or 5 mg/kg, po by LC-MS/MS analysis; type: ADME, organism-based; settings: in vivo
Outline: (§1)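 Rats dosed 1 mg/kg IV and 5 mg/kg PO. Clearance, Vss and oral bioavailability derived from these profiles.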

[5] = Volume of distribution at steady state in rat at 1 mg/kg, iv or 5 mg/kg, po by LC-MS/MS analysis; type: ADME, organism-based; settings: in vivo, read-out: Vdss; outline: as §1
[6] = system: Human immunodeficiency virus 1; experiment: Antiviral activity against HIV-1 NL4-3 harboring integrase T124A/T125N double mutant infected in human MT2 cells after 5 days by dual luciferase reporter gene assay; type: functional, organism-based; settings: Human immunodeficiency virus 1, NL4-3, MT2, 120 h
Outline: (§2)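 NL4-3 HIV-1 carrying integrase substitutions engineered into the pol gene. The assay measures inhibition of viral outgrowth in MT-2 cell culture, and the value is reported as EC50.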

[7] = system: Human immunodeficiency virus 1; experiment: Antiviral activity against HIV-1 NL4-3 harboring integrase T124A/T125A double mutant infected in human MT2 cells after 5 days by dual luciferase reporter gene assay; type: functional, organism-based; settings: Human immunodeficiency virus 1, NL4-3, MT2, 120 h; outline: as §2
[8] = system: Human immunodeficiency virus 1; experiment: Antiviral activity against HIV-1 NL4-3 harboring integrase T125A mutant infected in human MT2 cells after 5 days by dual luciferase reporter gene assay; type: functional, organism-based; settings: Human immunodeficiency virus 1, NL4-3, MT2, 120 h; outline: as §2
[9] = system: Human immunodeficiency virus 1; experiment: Antiviral activity against HIV-1 NL4-3 harboring integrase T124A mutant infected in human MT2 cells after 5 days by dual luciferase reporter gene assay; type: functional, organism-based; settings: Human immunodeficiency virus 1, NL4-3, MT2, 120 h; outline: as §2
[10] = system: Human immunodeficiency virus 1; experiment: Antiviral activity against HIV-1 NL4-3 harboring integrase T124N mutant infected in human MT2 cells after 5 days by dual luciferase reporter gene assay; type: functional, organism-based; settings: Human immunodeficiency virus 1, NL4-3, MT2, 120 h; outline: as §2
[11] = Oral bioavailability in rat at 5 mg/kg by LC-MS/MS analysis; type: ADME, organism-based; settings: in vivo; outline: as §1
[12] = Metabolic stability in rat liver microsomes assessed as parent compound remaining at 0.5 uM after 10 mins in presence of NADPH by LC-MS/MS analysis; type: ADME, Microsome; settings: read-out: Stability
Outline: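 Rat liver microsomes, compound at 0.5 μM, incubated 10 minutes. Read-out is percent of parent remaining.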

Row | EC50 [2] [nM] | clearance [4] [mL/min/kg] | Vd [5] [L/kg] | SMILES | CC50 at 96 h [1] [nM] | IC50 [3] [nM] | also measured
1 | 150 |  |  | Cc1ccc(-c2c(C(OC(C)(C)C)C(=O)O)c(C)nc3ccccc23)cc1 (stereo not drawn) | > 40000 |  | 
2 | 1 |  |  | Cc1ccc(CCCN2CCc3nc(C)c([C@H](OC(C)(C)C)C(=O)O)c(-c4cc(F)c5c(c4C)CCCO5)c3C2)cc1F | > 40000 | 11 | 
3 | 280 |  |  | Cc1ccc(-c2c3c(nc(C)c2C(OC(C)(C)C)C(=O)O)CCN(c2cccc(-c4ccccc4)c2)C3)cc1 (stereo not drawn) | > 40000 | 430 | 
4 | 1 |  |  | Cc1nc2c(c(-c3cc(F)c4c(c3C)CCCO4)c1[C@H](OC(C)(C)C)C(=O)O)CN(CCCc1ccccc1F)CC2 | > 40000 | 8 | 
5 | 340 | 163 | 2 | Cc1ccc(-c2c3c(nc(C)c2[C@H](OC(C)(C)C)C(=O)O)CCN(C(=O)CCc2ccccc2)C3)cc1 | > 40000 | 760 | 
6 | 500 |  |  | Cc1ccc(-c2c3c(nc(C)c2[C@H](OC(C)(C)C)C(=O)O)CCN(C(=O)NCc2ccccc2)C3)cc1 | > 40000 | 310 | 
7 | 320 |  |  | Cc1ccc(-c2c3c(nc(C)c2[C@H](OC(C)(C)C)C(=O)O)CCN(c2ccc(-c4ccccc4)cc2)C3)cc1 | > 40000 | 220 | 
8 | 300 | 21 | 7 | Cc1ccc(-c2c3c(nc(C)c2[C@H](OC(C)(C)C)C(=O)O)CCN(Cc2ccccc2)C3)cc1 | > 40000 | 830 | bioavailability [11]: 35%
9 | 2 |  |  | Cc1ccccc1CCCN1CCc2nc(C)c([C@H](OC(C)(C)C)C(=O)O)c(-c3cc(F)c4c(c3C)CCCO4)c2C1 | > 40000 | 19 | 
10 | 1900 |  |  | CC(=O)N1CCc2nc(C)c(C(OC(C)(C)C)C(=O)O)c(-c3ccc(C)cc3)c2C1 (stereo not drawn) | > 40000 | 17000 | 
11 | 200 |  |  | Cc1ccc(-c2c3c(nc(C)c2[C@H](OC(C)(C)C)C(=O)O)CCN(CCOc2ccccc2)C3)cc1 | > 40000 | 170 | 
12 | 70 | 24 | 9 | Cc1ccc(-c2c3c(nc(C)c2C(OC(C)(C)C)C(=O)O)CCN(Cc2ccccc2-c2ccccc2)C3)cc1 (stereo not drawn) | > 40000 | 80 | bioavailability [11]: 25%
13 | 39 | 152 | 66 | Cc1ccc(-c2c3c(nc(C)c2C(OC(C)(C)C)C(=O)O)CCN(CCCC2CCCC2)C3)cc1 (stereo not drawn) | > 40000 | 240 | bioavailability [11]: 32%
14 | 230 | 118 | 19 | Cc1ccc(-c2c3c(nc(C)c2[C@H](OC(C)(C)C)C(=O)O)CCN(C(=O)OCc2ccccc2)C3)cc1 | > 40000 | 140 | bioavailability [11]: 71%
15 | 1600 |  |  | COC(=O)N1CCc2nc(C)c(C(OC(C)(C)C)C(=O)O)c(-c3ccc(C)cc3)c2C1 (stereo not drawn) | > 40000 | 4200 | 
16 | 210 |  |  | CCCCCN1CCc2nc(C)c(C(OC(C)(C)C)C(=O)O)c(-c3ccc(C)cc3)c2C1 (stereo not drawn) | > 40000 | 1100 | 
17 | 240 |  |  | Cc1ccc(-c2c3c(nc(C)c2[C@H](OC(C)(C)C)C(=O)O)CCN(CCc2ccccc2)C3)cc1 | > 40000 | 850 | 
18 | 120 |  |  | Cc1ccc(-c2c3c(nc(C)c2[C@H](OC(C)(C)C)C(=O)O)CCN(C/C=C/c2ccccc2)C3)cc1 | > 40000 | 160 | 
19 | 2100 |  |  | Cc1ccc(-c2c3c(nc(C)c2C(OC(C)(C)C)C(=O)O)CCN(C)C3)cc1 (stereo not drawn) | > 40000 | 5800 | 
20 | 2600 |  |  | Cc1ccc(-c2c3c(nc(C)c2C(OC(C)(C)C)C(=O)O)CCN(S(C)(=O)=O)C3)cc1 (stereo not drawn) | > 40000 | 2200 | 
21 | 2 |  |  | Cc1cccc(CCCN2CCc3nc(C)c([C@H](OC(C)(C)C)C(=O)O)c(-c4cc(F)c5c(c4C)CCCO5)c3C2)c1 | > 40000 | 29 | 
22 | 4 |  |  | Cc1nc2c(c(-c3cc(F)c4c(c3C)CCCO4)c1[C@H](OC(C)(C)C)C(=O)O)CN(CCCc1cccc(F)c1)CC2 | > 40000 | 44 | 
23 | 470 | 24 | 3 | Cc1ccc(-c2c3c(nc(C)c2[C@H](OC(C)(C)C)C(=O)O)CCN(c2ccccc2)C3)cc1 | > 40000 | 230 | 
24 | 4 | 92 | 1 | Cc1nc2c(c(-c3cc(F)c4c(c3C)CCCO4)c1[C@H](OC(C)(C)C)C(=O)O)CN(CCCc1ccc(F)cc1)CC2 | > 40000 | 15 | remaining at 10 min, 0.5 µM [12]: 78%; bioavailability [11]: 10%
25 | 2 |  |  | Cc1ccc(CCCN2CCc3nc(C)c([C@H](OC(C)(C)C)C(=O)O)c(-c4cc(F)c5c(c4C)CCCO5)c3C2)cc1 | > 40000 | 12 | 
26 | 5 |  |  | Cc1nc2c(c(-c3cc(F)c4c(c3C)CCCO4)c1[C@H](OC(C)(C)C)C(=O)O)CN(CC1CC1c1ccccc1)CC2 (mixture of isomers) | > 40000 | 24 | 
27 | 58 |  |  | Cc1nc2c(c(-c3cc(F)c4c(c3C)CCCO4)c1[C@H](OC(C)(C)C)C(=O)O)CN(CCCc1ccncc1)CC2 (single isomer, unassigned; atropisomer) | > 40000 | 40 | 
28 | 52 |  |  | Cc1nc2ccccc2c(-c2ccc3c4c(ccnc24)CCO3)c1[C@H](OC(C)(C)C)C(=O)O [BI-224436] | > 40000 | 71 | 

Row | SMILES | EC50 [2] [nM] | clearance [4] [mL/min/kg] | Vd [5] [L/kg] | CC50 at 96 h [1] [nM] | IC50 [3] [nM] | also measured
29 | Cc1ccc(-c2c3c(nc(C)c2[C@H](OC(C)(C)C)C(=O)O)CCN(CCCc2ccccc2)C3)cc1 | 10 | 171 | 16 | > 40000 | 70 | EC50 [6]: 31 nM; EC50 [7]: 34 nM; EC50 [8]: 21 nM; EC50 [9]: 17 nM; EC50 [10]: 20 nM
30 | Cc1nc2c(c(-c3cc(F)c4c(c3C)CCCO4)c1[C@H](OC(C)(C)C)C(=O)O)CN(CCCc1ccccc1)CC2 | 4 | 82 | 6 | > 40000 | 16 | remaining at 10 min, 0.5 µM [12]: 78%; EC50 [7]: 6 nM; EC50 [8]: 7 nM; bioavailability [11]: 10%; EC50 [10]: 6 nM
